Screening results deposited in PubChem by several laboratories.
Myeloid diff MLP: promotes myeloid progenitor differentiation; ER-HoxA9 myeloid progenitors, lysozyme-GFP differentiation, flow cytometry; calls only at 10 µM; 1% of 360,000 active;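 active = normalized GFP-positive differentiation at or above the plate's own cutoff, the solvent-only control mean plus 3 SD; inconclusive = no clear call, values can overlap the other calls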;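 also: cells exposed to compound for four days before flow analysis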
EBI2 antag: blocks human EBI2 receptor beta-arrestin signaling; P32249; EBI2 beta-arrestin recruitment, luminescence, 7a,25-OHC stimulated; inhibition, % at 5 µM; 0.81% of 360,000 active; AID 651636; in the data active = inhibition above about 38%;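 also: enzyme fragment complementation signal reports receptor beta-arrestin coupling in cells; 0% = agonist plus DMSO wells and 100% = wells without agonist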
MC4R ag barr: agonists of human melanocortin 4 receptor (MC4R) beta-arrestin; P32245; U2OS MC4R beta-arrestin complementation, luminescence; percent of melanotan II response, DMSO zero; activation, % at 8.9 µM; 0.98% of 360,000 active;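 active = activation above a per-plate cutoff, the mean activation of sample wells on that plate plus 3 SD, cut at about 8% in these data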
Target sequence (P32245 whole entry, looked up): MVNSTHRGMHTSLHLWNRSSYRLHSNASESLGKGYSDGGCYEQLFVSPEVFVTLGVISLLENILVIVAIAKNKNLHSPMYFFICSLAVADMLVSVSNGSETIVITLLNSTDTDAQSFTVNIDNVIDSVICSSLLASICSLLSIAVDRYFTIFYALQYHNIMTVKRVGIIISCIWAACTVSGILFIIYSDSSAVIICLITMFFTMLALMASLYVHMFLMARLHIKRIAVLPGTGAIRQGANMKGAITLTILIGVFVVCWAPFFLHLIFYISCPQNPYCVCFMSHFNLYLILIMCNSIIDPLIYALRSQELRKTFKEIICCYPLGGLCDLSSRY
Exocytosis inh: lytic granule exocytosis inhibition. TALL-104 LAMP-1 surface exposure, flow cytometry; cells stimulated with thapsigargin and PMA. inhibition, % at 10 µM. 0.66% of 360,000 active. AID 651702;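 active = inhibition above about 55%, limit read from the data; inconclusive = no clear call, values can overlap the other calls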
MC4R antagonist: human MC4R antagonism in cAMP assay; P32245; MC4R-expressing cells, MTII-stimulated cAMP, LANCE TR-FRET; inhibition, % at 6.5 µM; 0.48% of 360,000 active;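 active = inhibition above its plate's cutoff, the mean of tested wells on that plate plus 3 SD, cut at about 29% in these data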;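 also: 0% = Melanotan II alone and 100% = Melanotan II plus saturating MCL0020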
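Assay system: human MC4R-expressing U2OS cells; reagent: Melanotan II stimulation of cells; dosing: 6.5 µM single dose; timing: compound 30 min, challenge 1 h, detection 1 h; signal: TR-FRET cAMP assay; replicates: one well per compound, no replicates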
Granule exo CP1: blocks lytic granule exocytosis. shares compounds with Exocytosis inh. TALL-104 cells, LAMP-1 externalization, flow cytometry; stimulated with PMA plus thapsigargin. inhibition, % at 10 µM. 11% of 1,500 active. AID 651954; in the data active = inhibition above about 60%;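 also: 0% = stimulated vehicle wells and 100% = unstimulated wells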
* hit, by the source's call; i = inactive; ? = inconclusive; . = not tested or not shown. Only some compounds are listed: those with a hit (about 3.7% of all), similar ones and a draw of the others.

SMILES	Myeloid diff MLP	EBI2 antag	MC4R ag barr	Exocytosis inh	MC4R antagonist	Granule exo CP1
N#Cc1ccc(NC(=O)Nc2ccc(Oc3ccc(NC(=O)Nc4ccc(C#N)cc4)cc3)cc2)cc1	i	-32.8	-0.7	62.0*	26.5	81.4*
Cc1ccc(-c2cnc(C(O)c3cc(F)cc(Cl)c3)[nH]2)cc1 (stereo not given)	i	7.7	-0.2	2.0	10.0	.
CC(=O)CCc1oc2c([N+](=O)[O-])cccc2c1-c1ccc(C)o1	i	2.1	-1.1	71.6*	7.3	-4.8
COc1ccc(Cl)c(-c2cc(C(=O)NCc3ccc(C(F)(F)F)cc3)[nH]n2)c1	i	14.9	9.5*	97.0*	-3.2	64.0*
CN(C)CCCn1c2c3ccccc3ccc2c2oc(=O)c3ccccc3c21	?	11.1	0.2	56.3*	3.0	23.3
CCN(C(=O)c1cn(C)c(=O)c2ccccc12)c1ccccc1F	i	2.9	0.4	-8.5	4.1	.
Cn1nc(C(C)(C)C)cc1NC(=O)C1(C)CCN1C(=O)c1ccccc1CCc1ccccc1 (stereo not given)	i	20.3	1.8	97.5*	4.7	-4.2
CC(=O)Nc1ccc(/C=C/C(=O)c2ccc3c(c2)OCCO3)cc1	i	10.4	-2.2	4.4	2.3	.
COc1ccccc1NC(=O)C1(c2ccccc2)CCCC1	i	5.5	4.1	84.7*	-6.7	-2.8
C[C@H](c1ccccc1)N1C[C@@H](COCc2ccccc2)Oc2cc(N3CC[C@@H](N(C)C)C3)ccc2S1(=O)=O	i	8.4	.	63.0*	.	12.6
Fc1ccccc1CNc1nc(-c2cccnc2)nc2ccccc12	i	15.4	0.9	80.6*	16.1	-9.9
O=C(NC1CC2CCCC(C1)N2S(=O)(=O)c1ccccc1)c1ccco1 (stereo not given)	i	-7.2	0.5	-1.9	12.4	.
Cc1onc(-c2c(F)cccc2Cl)c1C(=O)N1CCOC12CCCCC2	i	5.2	-0.2	-2.3	4.2	.
CC(NC(=O)CSc1nc2c(c(C(F)(F)F)n1)CCc1ccccc1-2)c1ccccc1 (stereo not given)	i	9.9	0.0	58.8*	10.2	-2.6
Cc1ccc(S(=O)(=O)N2CCOCC2)cc1NC(=O)CN1CCC(Cc2ccccc2)CC1	i	15.7	1.1	71.4*	15.3	-12.8
COc1ccc(NC(=O)CN(C)C(=O)c2cn(-c3ccccc3)nc2-c2ccc(Cl)cc2)cc1	i	-15.8	-0.3	9.8	8.4	.
CCCCN(C)c1c(C)nc2ccc(C(=O)NCc3ccc4c(c3)OCO4)cn12	i	-5.0	1.1	59.8*	11.3	-11.6
COc1ccc(Br)cc1CN(C)C(=O)CNC(=O)c1ccc2ccccc2c1	i	28.2	3.3	57.5*	-3.6	-5.0
Cc1ccc(C)c(S(=O)(=O)Nc2ccc(O)cc2)c1	i	2.9	-1.2	0.1	0.6	.
COc1cc2nc(N(CCCN(C)C)C(=O)c3ccc(S(=O)(=O)N4CCc5ccccc5C4)cc3)sc2cc1OC	i	4.1	-2.2	46.5	-3.0	.
COC(=O)C1=C(C)N(Cc2ccccc2)C(=NCc2cc(OC)c(OC)c(OC)c2)N[C@H]1c1ccc(Br)cc1	i	-15.3	1.4	-5.4	2.6	.
CC1(Oc2ccc3ccccc3c2)CCN(Cc2cccn2-c2nccs2)C1 (stereo not given)	i	10.5	-1.7	-2.2	0.1	.
CCC(=O)Nc1cccc(-c2nc3ccc(C)cc3o2)c1	i	-10.3	0.0	2.0	3.8	.
Nc1ccc2c(c1)C(=O)CCC2	i	-11.3	1.0	-5.4	11.4	.
CC1=C(C(=O)N2CCCCCC2)CC(CC(=O)NCCCCc2ccccc2)C(=O)N1CCC1=CCCCC1 (stereo not given)	i	36.1	.	85.6*	.	0.2
Cc1noc(C)c1NC(=O)N(C)C[C@H]1OCc2cn(nn2)CCCC(=O)N([C@@H](C)CO)C[C@@H]1C	i	3.6	0.3	-6.5	-3.6	.
Cc1sc2ncnc(N3CCN(Cc4ccccc4)CC3)c2c1-c1ccc(F)cc1	i	27.2	2.1	65.4*	15.5	-11.3
CCc1ccc(NC(=O)CSc2nc3ccccc3c(=O)n2CCCC(=O)NCCCN2CCOCC2)cc1	i	-5.6	2.5	62.9*	4.8	14.5
CCCCNC(=O)c1cc2c(=O)n(CC)c3ccccc3c2s1	i	0.5	-1.6	59.9*	-3.7	-11.1
